Measured values of several laboratories.
Protocols differ between the studies behind these lines.
Target: Dual specificity mitogen-activated protein kinase kinase 4 (MAP2K4, Homo sapiens, UniProt P45985)
One construct used (P45985 1-399): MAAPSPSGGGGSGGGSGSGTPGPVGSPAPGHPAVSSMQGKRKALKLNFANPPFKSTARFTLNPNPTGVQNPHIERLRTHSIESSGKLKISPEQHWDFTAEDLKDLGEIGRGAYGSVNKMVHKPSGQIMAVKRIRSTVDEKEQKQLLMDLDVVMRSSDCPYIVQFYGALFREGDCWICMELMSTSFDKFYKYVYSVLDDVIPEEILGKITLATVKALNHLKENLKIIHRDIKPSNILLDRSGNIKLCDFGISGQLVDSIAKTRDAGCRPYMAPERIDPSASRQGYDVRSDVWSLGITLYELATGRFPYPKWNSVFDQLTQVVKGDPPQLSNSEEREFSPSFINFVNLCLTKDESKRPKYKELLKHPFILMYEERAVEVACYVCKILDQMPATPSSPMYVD

SMILES	read-out	action	technique	cells	concentration	quantity	result
C[C@H](c1ccc(F)cc1)N(Cc1cccc(C(=O)O)c1)C(=O)c1cnc2ccccc2c1	cell-free assay		competition with immobilised ligand		1 µM	remaining binding	100%
Nc1ncnc2occ(-c3ccc(NC(=O)Nc4cc(C(F)(F)F)ccc4F)cc3)c12	cell-free assay	inhibitor			20 µM	remaining signal	3.9%
CC(C)(C)c1nc2c(s1)c1nc(N)ncc1c1ccc(NS(=O)(=O)c3c(F)cccc3F)c(F)c12	enzyme activity	inhibitor	radiometric		1 µM	remaining activity	81%
CN1CCN(c2cnc3c(C4CCN(C(=O)c5ccc(OC(F)(F)F)cc5N)CC4)ncnc3c2)CC1	cell-free assay		competition with immobilised ligand		1 µM	remaining binding	100%
CC(C)(O)[C@H]1CC[C@H](Nc2ccc3ncc(-c4cccc(C(F)(F)F)c4)n3n2)CC1	enzyme activity	inhibitor			1 µM	remaining activity	102%
CN(CCCC(F)(F)F)c1nccc(-c2cnn3ncccc23)n1	binding				1 µM	remaining binding	100%
Cc1sc(C(=O)NC2COC2)cc1-n1cc(NC(=O)Nc2c(F)cccc2Cl)cn1	enzyme activity	inhibitor			10 µM	remaining activity	93%
CCN1CCN(Cc2ccc(NC(=O)c3ccc(C)c(Oc4ccnc5[nH]ccc45)c3)cc2C(F)(F)F)CC1	target engagement in cells	inhibitor	chemoproteomics	A-375	0.5 µM	inhibition	-23%
CC(C)(C)c1nc(-c2cccc(NS(=O)(=O)c3c(F)cccc3F)c2F)c(-c2ccnc(N)n2)s1	enzyme activity	inhibitor	radiometric		1 µM	remaining activity	87%
O=C(Nc1cnn(-c2csc(C(=O)NC3COC3)c2)c1)Nc1ccccc1Cl	enzyme activity	inhibitor			5 µM	remaining activity	113%
Cc1ccc(C(=O)Nc2ccc(CN3CCN(C)CC3)c(C(F)(F)F)c2)cc1C#Cc1cnc2cccnn12	enzyme activity	inhibitor			23.5 nM	remaining activity	97%
